# S1P4 antag: antagonists of human S1P4 receptor. S1P4-expressing cells, antagonist mode, reporter read-out. inhibition, % at 4.98 µM. actives 0.26% (n = 220,000). AID 1510; in the data active = inhibition above about 29%;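 note: 0% = wells stimulated with agonist and 100% = vehicle wells without agonist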
# Target sequence (O95977 whole entry, looked up): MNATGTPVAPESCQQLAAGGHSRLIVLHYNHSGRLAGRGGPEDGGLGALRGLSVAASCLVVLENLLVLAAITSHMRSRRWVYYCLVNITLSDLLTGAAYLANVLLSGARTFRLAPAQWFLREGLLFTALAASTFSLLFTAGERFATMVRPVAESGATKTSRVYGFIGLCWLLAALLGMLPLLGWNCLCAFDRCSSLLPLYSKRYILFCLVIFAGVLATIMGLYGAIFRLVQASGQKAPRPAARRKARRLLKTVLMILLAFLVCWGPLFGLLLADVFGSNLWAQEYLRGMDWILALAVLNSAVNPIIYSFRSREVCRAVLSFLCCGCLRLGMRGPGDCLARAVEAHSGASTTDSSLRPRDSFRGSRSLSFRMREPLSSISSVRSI
# NPY-Y1 PAM-ag: human NPY-Y1 potentiation or agonism, primary screen; NPY-Y1 expressing cells, potentiator/agonist activation; P25929; actives 0.37% (n = 220,000); activation, % at 3.6 µM; in the data active = activation above about 33%, passing the limit was not always enough;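 note: cells stimulated with NPY at EC10 then isoproterenol at EC100; 0% = low agonist plus stimulus and 100% = saturating agonist plus stimulus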
# S1P4 agonist: agonists of human S1P4 receptor | O95977 | S1P4-expressing cell line, agonist reporter assay | activation, % at 4.98 µM | actives 0.35% (n = 220,000); in the data active = activation above about 11%;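 note: 0% = DMSO vehicle and 100% = reference agonist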
# NPY-Y2 PAM-ag: potentiators or agonists of human neuropeptide Y receptor Y2 | P49146 | AID 1359 | cells expressing NPY-Y2, potentiator/agonist read-out | activation, % at 3.6 µM | actives 0.45% (n = 220,000); in the data active = activation above about 27%;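 note: cells stimulated with NPY near EC25 plus isoproterenol at EC100; 0% = vehicle plus submaximal agonist and 100% = vehicle plus saturating agonist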
# NPY Y1 blocker: NPY-Y1 (human) receptor antagonism; inhibition, % at 3.6 µM; HEK293-CNG Y1 cells, membrane potential fluorescence; NPY at EC95, then isoproterenol; actives 1% (n = 200,000); P25929;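 active = inhibition above the campaign mean inhibition of all tested compounds plus 3 SD, cut at about 20% in these data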;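 note: 0% = DMSO wells given NPY plus isoproterenol and 100% = isoproterenol alone without NPY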
#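 Benchmarks – high control isoproterenol alone, low control NPY with isoproterenol · Material – HEK293 Y1/CNG channel cell line · Times – dye 3 h, compound 60 min room temperature, stimulation 45 min · Probe or stimulus – NPY (25 nM), isoproterenol (1 µM), Ro 20-1724 (25 µM) · Evaluation – % inhibition of NPY effect · Signal – fluorescence, membrane potential probe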
# NPY-Y2 antag: NPY-Y2 (human) receptor antagonism. P49146. NPY-Y2 expressing cells, antagonist mode. inhibition, % at 2.7 µM. actives 0.99% (n = 140,000); in the data active = inhibition above about 17%;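 note: 0% = vehicle with agonist challenge and 100% = reference antagonist with challenge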
# NPY1 antag ctr: human NPY-Y1 antagonism in NPY-Y2 counter-screen | shares compounds with NPY-Y2 antag | cell-based NPY-Y1 antagonism counterscreen | inhibition, % at 3.6 µM | actives 19% (n = 710) | AID 1256; in the data active = inhibition above about 20%;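 note: cells challenged with NPY then isoproterenol with cAMP sensed through a CNG channel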
# NPY-Y2 ant conf: human NPY-Y2 antagonism, confirmation; inhibition, % at 2.8 µM; AID 1257; actives 32% (n = 710); HEK293 NPY-Y2 CNG channel, membrane potential fluorescence; shares compounds with NPY-Y2 antag;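 active = mean inhibition of triplicate wells above the hit cutoff set in the primary screen, cut at about 17% in these data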;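 note: 0% = DMSO with NPY challenge and 100% = BIIE0246 high control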
# * marks the source's active call; other numbers are inactive results; . = no result shown. An excerpt weighted towards active compounds, which were near 2.4% of everything screened.
SMILES,S1P4 antag,NPY-Y1 PAM-ag,S1P4 agonist,NPY-Y2 PAM-ag,NPY Y1 blocker,NPY-Y2 antag,NPY1 antag ctr,NPY-Y2 ant conf
CC(C)CC(=O)Nc1cccc(NC(=O)CC(C)C)n1,-19,-2,0,3,1,1,.,.
CC1(C)CC(N2CCN(c3ccccc3)CC2)=CC(=[N+]2CCCC2)C1,2,2,2,17,4,3,.,.
Cc1ccc2nc(Cl)c(CN(Cc3cccs3)C(=O)C3CC3)cc2c1,-4,-39,-1,-12,18,19*,15,12
CC(=O)CC(C)(C)NC(C)=S,1,33,1,2,.,.,.,.
Cc1cc(NS(=O)(=O)c2ccc(NC(=O)c3cc4cc(Br)ccc4oc3=O)cc2)no1,-5,10,1,2,6,.,.,.
COC(=O)c1c(-c2ccc(F)cc2)csc1NC(=O)c1ccco1,8,-6,-3,-10,11,25*,11,12
O=C(Cn1c(C(F)(F)F)nc2ccccc21)Nc1ccccc1N1CCOCC1,4,9,1,-31,10,1,.,.
Cc1c(C(=O)NCc2ccc3c(c2)OCO3)oc2ccc(Br)cc12,-4,-30,1,-24,9,22*,14,12
CNC(=S)N/N=C/c1ccccc1Cl,-3,-16,-1,-2,4,19*,2,1
O=C(NC1CCCC1)C(=O)N(Cc1cccnc1)C(C(=O)NC1CCCC1)c1ccco1 (centres undefined),-9,7,0,6,0,.,.,.
Clc1ccc(CSc2nnc(/C=C/c3ccccc3)o2)cc1,-13,-19,-1,-9,1,18*,24*,21*
CCCCNC(=O)NNC(=O)c1cc(C)on1,-7,-8,-2,-19,.,.,.,.
CCN1C(=O)C(Cc2nc3ccccc3c(=O)n2-c2ccccc2)c2ccccc21 (centres undefined),8,-19,-1,-7,11,23*,5,9
CC(=O)c1ccc(NC(=O)Nc2cccc(Cl)c2)cc1,-21,18,3,11,-7,-1,.,.
CC(c1ccccc1)N(NC(=O)C(O)(c1ccccc1)c1ccccc1)C(=O)c1ccccc1 (centres undefined),-8,3,2,3,22*,31*,.,.
CCCCC(=O)N/N=C/c1ccc(N2CCOCC2)c([N+](=O)[O-])c1,-17,-32,1,-6,0,21*,8,17*
O=C(CN1C(=O)C2C3C=CC(C3)C2C1=O)Nc1ccc(S(=O)(=O)N2CCCCC2)cc1 (centres undefined),-13,7,1,-1,3,1,.,.
CC(=O)NCCc1c[nH]c2ccc(OCC(O)CNC(C)(C)C)cc12 (centres undefined),-24,81*,0,57*,.,.,.,.
CCOc1ccc(NS(=O)(=O)c2ccc3ncsc3c2)cc1,-7,4,-1,-13,-3,.,.,.
Clc1ccccc1CSc1nnc(/C=C/c2ccccc2)o1,0,-19,2,-10,11,20*,20,21*
Cc1ccc(NC(=O)c2cc(N(C)C)ccc2[P+](=O)O)cc1,-12,1,1,6,3,21*,5,0
O=C(O)CC1(CC(=O)Nc2cc(F)ccc2Cl)CCCCC1,9,11,1,0,.,.,.,.
COC(=O)Cc1c[nH]c2ccc(OCC(O)CNC(C)C)cc12 (centres undefined),-15,101*,1,88*,-14,0,.,.
CC(=O)N1CCc2ccc(NC(=O)c3c(-c4c(Cl)cccc4Cl)noc3C)cc21,9,13,2,5,.,.,.,.
O=C(CCc1nc(-c2ccccc2)c(-c2ccccc2)o1)OCc1ccc(Cl)cc1,-12,-34,-1,-17,17,13,.,.
SMILES,S1P4 antag,NPY-Y1 PAM-ag,S1P4 agonist,NPY-Y2 PAM-ag,NPY Y1 blocker,NPY-Y2 antag,NPY1 antag ctr,NPY-Y2 ant conf
Cc1ccc(Cl)c2c1=NC(=O)C=2c1[nH]c(=S)[nH]c1O,6,-10,0,3,7,.,.,.
CC(OC(=O)c1ccc2c(=O)n3c(nc2c1)CCCCC3)C(N)=O (centres undefined),-12,7,1,-6,-3,.,.,.
N=c1n(CCN2CCOCC2)c2ccccc2n1CC(O)COc1ccccc1 (centres undefined),15,-15,-1,-6,8,12,.,.
Cc1cccc(-c2cc(C(=O)Nc3ccc4c(c3)OCCO4)c3ccccc3n2)c1,-11,-76,-2,-34,3,26*,26*,43*
COCCCn1c(=N)c(C(=O)NCc2ccc3c(c2)OCO3)cc2c(=O)n3ccccc3nc21,-6,7,2,-9,17,20*,14,9
CCCC[C@@H]1C[C@H]1[C@@H](NC(=O)c1cccs1)c1ccc(Cl)cc1,9,-46,1,1,2,18*,13,17
O=C(N/N=C/c1ccco1)c1cc(Br)ccc1OCc1ccccc1,-3,-53,1,-19,10,10,.,.
Brc1ccc(CSc2nnc(-c3ccccn3)n2Cc2ccco2)cc1,-18,-23,1,-6,19,24*,20,26*
CCN(CC)C(=O)CSc1nc(OC)cc(=O)[nH]1,1,-23,2,-6,1,-1,.,.
CCc1ccc2ncc(S(=O)(=O)c3ccc(C)c(C)c3)c(N3CCCC3)c2c1,-6,-30,2,0,12,10,.,.
Cc1cc(Cl)ccc1OCCCC(=O)N1CCCc2ccccc21,9,-16,-3,-23,19,27*,23*,40*
O=C(c1cc2sccc2n1Cc1ccccc1)N1CCc2ccccc21,-8,0,-1,-25,17,20*,10,12
CN(/N=C/c1ccncc1)C1=NS(=O)(=O)c2ccccc21,-4,25,1,4,4,21*,2,1
O=C(NC1=NN(c2ccccc2)CC1)Nc1ccccc1F,-2,23,0,28,.,.,.,.
O=C(NC1CCCCCCC1)C1CCCN(S(=O)(=O)c2cnc[nH]2)C1 (centres undefined),-17,5,-1,42*,2,0,.,.
COc1cc(C(=O)Nc2cccc(-c3nnc(-c4ccco4)o3)c2)ccc1OC(C)=O,2,13,1,9,3,.,.,.
CCOc1ccc(CN2CCCC(CNC(=O)c3ccc(F)cc3)C2)cc1CO (centres undefined),-3,-1,0,-8,6,.,.,.
COc1ccc(CCNC(=O)CSc2nc(O)c(CC(C)C)c(=O)[nH]2)cc1OC,4,4,1,6,-2,17*,2,2

# Source: PubChem
